The values below come from ChEMBL document CHEMBL1125434, “Preparation and in vitro and in vivo evaluation of quinolones with selective activity against gram-positive organisms” (1992).

Holding throughout (type): functional
Assay [1] deals with Streptococcus equinus. Kind of assay: In vitro minimum inhibitory concentration against Streptococcus bovis A5169 using brain-heart infusion agar. Put shortly: (§1)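 Overnight cultures were grown in BHI broth at 36 °C. Twofold dilutions of a 2000 µg/mL stock were made in BHI agar, giving 200–0.005 µg/mL. Plates received about 10^4 organisms and were incubated for 18 h at 36 °C. MIC was the lowest concentration with no visible growth on the plate.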

For assay [2], the system named is Escherichia coli. Kind of assay: In vitro minimum inhibitory concentration against Escherichia coli Juhl using brain-heart infusion agar. Put shortly:
as §1

For assay [3], the system named is Klebsiella pneumoniae. Kind of assay: In vitro minimum inhibitory concentration against Klebsiella pneumoniae 8045 using brain-heart infusion agar. Summed up:
as §1

In assay [4] the test system is Pseudomonas aeruginosa. Kind of assay: In vitro minimum inhibitory concentration against Pseudomonas aeruginosa A5007 using brain-heart infusion agar. Put shortly:
as §1

Assay [5] deals with Staphylococcus aureus. In words: In vitro minimum inhibitory concentration against Staphylococcus aureus A 5177 using brain-heart infusion agar. Put shortly: as §1
Assay [6] concerns Streptococcus pyogenes. Kind of assay: In vitro minimum inhibitory concentration against Streptococcus pyogenes 930 using brain-heart infusion agar. Summed up: as §1
Assay [7] concerns Staphylococcus epidermidis. In words: In vitro minimum inhibitory concentration against Staphylococcus epidermidis 3159 using brain-heart infusion agar. Summed up:
as §1

The subject of assay [8] is Staphylococcus aureus. In words: In vitro minimum inhibitory concentration against Staphylococcus aureus CMX 553 using brain-heart infusion agar. Put shortly:
as §1

Assay [9] concerns Staphylococcus aureus. In words: In vitro minimum inhibitory concentrationp against Staphylococcus aureus ATCC 6538P using brain-heart infusion agar. Put shortly: as §1
Assay [10] has as its system Pseudomonas aeruginosa. Kind of assay: In vitro minimum inhibitory concentration against Pseudomonas aeruginosa K799 / WT using brain-heart infusion agar. Put shortly:
as §1

For assay [11], the system named is Enterococcus faecium. Kind of assay: In vitro minimum inhibitory concentration against Enterococcus faecium ATCC 8043 using brain-heart infusion agar. Summed up: as §1
For assay [12], the system named is Acinetobacter. In words: In vitro minimum inhibitory concentration against Acinetobacter CMX 669 using brain-heart infusion agar. Put shortly: as §1
The subject of assay [13] is Klebsiella aerogenes. In words: In vitro minimum inhibitory concentration against Enterobacter aerogenes ATCC 13048 using brain-heart infusion agar. Put shortly:
as §1

The test system of assay [14] is Streptococcus agalactiae. Kind of assay: In vitro minimum inhibitory concentration against Streptococcus agalactiae CMX 508 using brain-heart infusion agar. Summed up: as §1
Assay [15] concerns Staphylococcus aureus. In words: In vivo antibacterial activity against Staphylococcus aureus NCTC 10649 infected mouse by oral administration. Put shortly:
(§2)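 Compound was given in water or in dilute NaOH diluted with water, orally or subcutaneously. The dose was split equally between 1 and 5 h post-infection. Groups were 10 mice at ≥3 dose levels. ED50 was calculated from day-6 cumulative mortality by the trimmed Logit method.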

The subject of assay [16] is Staphylococcus aureus. In words: In vivo antibacterial activity against Staphylococcus aureus NCTC 10649 infected mouse by subcutaneous administration. Particulars: sc. Put shortly:
as §2

For assay [17], the system named is Staphylococcus aureus. In words: In vitro minimum inhibitory concentration against Staphylococcus aureus NCTC 10649 using brain-heart infusion agar. Summed up:
as §1

Assay [18] relates to Staphylococcus aureus. Kind of assay: In vitro minimum inhibitory concentration against Staphylococcus aureus ATCC 6538P using brain-heart infusion agar. Put shortly:
as §1

In assay [19] the test system is Klebsiella pneumoniae. Kind of assay: In vitro minimum inhibitory concentration brain-heart infusion agar. Summed up: as §1
Assay [20] concerns Pseudomonas aeruginosa. In words: Not Plasmodium species.

Converted amounts (≈) assume the structure as drawn. A value given as a limit tells only on which side of the number the result lay.

Broadly, the MIC is the lowest concentration that inhibits growth of the organism. A low value points to greater potency. Broadly, the ED50 is the dose at which the effect has come halfway, by size or by number of responders. A lower ED50 goes with greater potency.

Take `NC1CCN(c2cc3c(cc2F)c(=O)c(C(=O)O)cn3-c2ccc(F)cc2F)CC1`: the minimal inhibitory concentration (MIC) in assay [1] stood at 1.56 µg/mL (≈ 3.74 µM); in assay [2], 0.1 µg/mL (≈ 0.24 µM); in assay [3], 0.1 µg/mL (≈ 0.24 µM); in assay [4], 0.78 µg/mL (≈ 1.87 µM); in assay [5], 0.39 µg/mL (≈ 0.934 µM); in [6] it was 0.39 µg/mL (≈ 0.934 µM). For the same compound, the minimum inhibitory concentration (MIC) worked out at 0.39 µg/mL (≈ 0.934 µM) in assay [7]; 0.39 µg/mL (≈ 0.934 µM) in assay [8]; 0.1 µg/mL (≈ 0.24 µM) in assay [9]; 0.78 µg/mL (≈ 1.87 µM) in assay [10]; 0.78 µg/mL (≈ 1.87 µM) in [11]; 0.78 µg/mL (≈ 1.87 µM) in assay [12]. For the same compound, the figures for the MIC in [13] and in [14] were 0.39 µg/mL (≈ 0.934 µM) and 0.78 µg/mL (≈ 1.87 µM), respectively.

Regarding `O=C(O)c1cn(C2CC2)c2c(F)c(N3CCC(=NO)CC3)c(F)cc2c1=O`, the MIC in assay [1] stood at 0.39 µg/mL (≈ 1.03 µM); in assay [2], 0.2 µg/mL (≈ 0.53 µM); in assay [3] it was 0.1 µg/mL (≈ 0.265 µM); in [4] it was 3.1 µg/mL (≈ 8.22 µM); in assay [5] it was 0.02 µg/mL (≈ 0.053 µM); in assay [6] it was 0.1 µg/mL (≈ 0.265 µM). The minimum inhibitory concentration (MIC) turned out to be 0.02 µg/mL (≈ 0.053 µM) in assay [7]; 0.05 µg/mL (≈ 0.133 µM) in [8]; 1.56 µg/mL (≈ 4.13 µM) in [10]; 0.2 µg/mL (≈ 0.53 µM) in assay [11]; 0.39 µg/mL (≈ 1.03 µM) in assay [12]; 0.39 µg/mL (≈ 1.03 µM) in assay [13]. For the same compound, the minimum inhibitory concentration (MIC) in assay [17] worked out at 0.02 µg/mL (≈ 0.053 µM); in assay [18] it was 0.01 µg/mL (≈ 0.0265 µM); in assay [14] it was 0.2 µg/mL (≈ 0.53 µM). The values for the 50% effective dose (ED50) in assay [15] and in assay [16] were 3 mg/kg and 6.7 mg/kg, respectively.

`O=C(O)c1cn(C2CC2)c2c(F)c(N3CC/C(=N\O)C3)c(F)cc2c1=O`: the minimal inhibitory concentration (MIC) in assay [1] came to 0.2 µg/mL (≈ 0.55 µM); in assay [2] it was 0.02 µg/mL (≈ 0.055 µM); in assay [3], 0.05 µg/mL (≈ 0.138 µM); in assay [4], 0.78 µg/mL (≈ 2.15 µM); in [5], 0.01 µg/mL (≈ 0.0275 µM); in assay [6], 0.1 µg/mL (≈ 0.275 µM). The minimal inhibitory concentration (MIC) in assay [7] came to 0.02 µg/mL (≈ 0.055 µM); in assay [8], 0.02 µg/mL (≈ 0.055 µM); in assay [10] it was 0.78 µg/mL (≈ 2.15 µM); in assay [11], 0.1 µg/mL (≈ 0.275 µM); in [12], 0.2 µg/mL (≈ 0.55 µM); in [13], 0.39 µg/mL (≈ 1.07 µM). For the same compound, the MIC in assay [17] is 0.01 µg/mL (≈ 0.0275 µM); in assay [18], < 0.005 µg/mL; in assay [14] it was 0.1 µg/mL (≈ 0.275 µM). For the same compound, the ED50 in [15] worked out at 3 mg/kg; in assay [16], 1.5 mg/kg.

As for `O=C(O)c1cn(-c2ccc(F)cc2F)c2cc(N3CC/C(=N/O)C3)c(F)cc2c1=O`, the MIC in assay [1] was 0.39 µg/mL (≈ 0.934 µM); in [2], 0.2 µg/mL (≈ 0.479 µM); in assay [3] it was 0.2 µg/mL (≈ 0.479 µM); in [4] it was 3.1 µg/mL (≈ 7.43 µM); in [5], < 0.05 µg/mL; in assay [6], 0.2 µg/mL (≈ 0.479 µM). Further, the MIC is < 0.05 µg/mL in assay [7]; < 0.05 µg/mL in assay [8]; 1.56 µg/mL (≈ 3.74 µM) in [10]; 0.2 µg/mL (≈ 0.479 µM) in assay [11]; 0.39 µg/mL (≈ 0.934 µM) in [12]; 0.78 µg/mL (≈ 1.87 µM) in assay [13]. Besides, the figures for the minimum inhibitory concentration (MIC) in assay [17], in assay [18] and in assay [14] were < 0.05 µg/mL, < 0.05 µg/mL and 0.2 µg/mL (≈ 0.479 µM), respectively. For the same compound, the results for the ED50 in assay [15] and in assay [16] were > 12 mg/kg and 4.1 mg/kg, respectively.

For the compound `O=C(O)c1cn(C2CC2)c2nc(N3CC/C(=N\O)C3)c(F)cc2c1=O`, the minimal inhibitory concentration (MIC) in assay [1] was 0.78 µg/mL (≈ 2.25 µM); in [2], 0.02 µg/mL (≈ 0.0578 µM); in assay [19] it was 0.05 µg/mL (≈ 0.144 µM); in [4] it was > 100 µg/mL; in assay [5], 0.05 µg/mL (≈ 0.144 µM); in assay [6], 0.39 µg/mL (≈ 1.13 µM). Moreover, the MIC in assay [20] was 0.78 µg/mL (≈ 2.25 µM); in [7] it was 0.05 µg/mL (≈ 0.144 µM); in assay [8] it was 0.05 µg/mL (≈ 0.144 µM); in assay [11], 0.39 µg/mL (≈ 1.13 µM); in [12], 0.2 µg/mL (≈ 0.578 µM); in assay [13], 0.2 µg/mL (≈ 0.578 µM). Also, the minimal inhibitory concentration (MIC) was determined as 0.05 µg/mL (≈ 0.144 µM) in assay [17], 0.02 µg/mL (≈ 0.0578 µM) in assay [18] and 0.2 µg/mL (≈ 0.578 µM) in assay [14].

In the case of `CON=C1CCN(c2nc3c(cc2F)c(=O)c(C(=O)O)cn3-c2ccc(F)cc2F)CC1`, the minimal inhibitory concentration (MIC) is 6.2 µg/mL (≈ 13.9 µM) in assay [1]; 6.2 µg/mL (≈ 13.9 µM) in [2]; 3.1 µg/mL (≈ 6.94 µM) in assay [3]; 50 µg/mL (≈ 112 µM) in [4]; 0.2 µg/mL (≈ 0.448 µM) in assay [5]; 3.1 µg/mL (≈ 6.94 µM) in [6]. Besides, the MIC was 0.39 µg/mL (≈ 0.874 µM) in assay [7]; 0.39 µg/mL (≈ 0.874 µM) in assay [8]; 25 µg/mL (≈ 56 µM) in [10]; 3.1 µg/mL (≈ 6.94 µM) in assay [11]; 12.5 µg/mL (≈ 28 µM) in assay [12]; 12.5 µg/mL (≈ 28 µM) in assay [13]. Further, the minimum inhibitory concentration (MIC) in [17] came to 0.2 µg/mL (≈ 0.448 µM); in [18] it was 0.1 µg/mL (≈ 0.224 µM); in [14], 1.56 µg/mL (≈ 3.49 µM). Besides, the values for the median effective dose (ED50) in assay [15] and in assay [16] were > 12 mg/kg and > 8 mg/kg, respectively.
